40 compounds from ChEMBL document CHEMBL4513216, “Probing the Open Global Health Chemical Diversity Library for Multistage-Active Starting Points for Next-Generation Antimalarials” (ACS Infect Dis, 2020) can be followed below.

A short description of this data set: Toxicity liver stage against HepG2, at 10uM. The format is cell-based. The arrangement: test concentration 10 uM, cell line HepG2-A16-CD81EGFP. As to conditions: human, HepG2-A16-CD81EGFP cells; read-out: INHIBITION
The procedure, abridged: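 Uninfected HepG2-A16-CD81EGFP cells, 3 × 10^3 per well, 1536-well, plated on prespotted compound at 10 μM final, parasite-free screening media added to match infected plates; puromycin 10 μM positive, DMSO 0.5% negative; run in parallel with 48 h PbLuc assay at 37 °C, 5% CO2; viability by CellTiter-Glo luminescence, normalized to controls.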
Regarding `c1ccc(-c2noc([C@@H]3Cc4nc[nH]c4CN3)n2)cc1`, the cytotoxicity at 10 µM is -4.26%. For `COc1cccc2c1ccn2CCNC(=O)CC(C)C`, the cytotoxicity at 10 µM was determined as 4.38%.

As to `Cc1nsc(C(=O)NCCc2ccccc2)n1`, the cytotoxicity at 10 µM amounted to 4.28%. On to `CCOCC(=O)N1CCCn2c(CN3CCOCC3)nnc2C1`, for which the cytotoxicity at 10 µM was -132%. Turning to `Cn1nc(C#N)c2c1CN(C(=O)c1ccco1)CCC2`, the cytotoxicity at 10 µM is -133%.

On to `CC(C)c1nn(CC(=O)N2CCCCC2)c(=O)c2c1cnn2C(C)(C)C`, for which the cytotoxicity at 10 µM is -13.2%. Turning to `COc1cccc(-c2cc(C(=O)NCCCn3nc(C)cc3C)[nH]n2)c1`, the cytotoxicity at 10 µM is -5.86%. For the compound `CCOC(=O)Cc1n[nH]c(-c2cncc(Br)c2)n1`, the cytotoxicity at 10 µM amounted to 3.24%.

As to `O=C(c1ccc(-c2ccc(O)nc2)s1)N1CCCCC1`, the cytotoxicity at 10 µM is 3.35%. As to `CNC(=O)CN1CCC(CN(C)CCSc2ccccc2)CC1`, the cytotoxicity at 10 µM was -0.488%. With `Cn1ccnc1CN1CCCC1CCc1ccccc1` (stereo not given) the figure was 13.8%; with `Cc1ccc(Nc2c(C#N)c(=O)n(C)c(=O)n2C)cc1F`, -4.99%; with `O=C(c1cccnc1-n1cncn1)N1CCN(c2ccccc2)CC1`, 4.06%. With `Cc1cc(NC(=O)NCC(c2ccsc2)N(C)C)n(C)n1` (stereo not given) the figure was -5.33%; with `CCC(=O)Nc1ccc(C(C)NC(=O)COC)cc1` (stereo not given), -145%. Take `Cc1cc(CNc2ccc3nc(C4CC4)sc3c2)no1`: the cytotoxicity at 10 µM is 0.981%. Take `N#Cc1cnc(NCCCN2C(=O)COc3ccccc32)c(Cl)c1`: the cytotoxicity at 10 µM was -3.64%. As to `CC1CCC(NS(=O)(=O)CC(=O)Nc2ccc(N3CCCC3)cn2)CC1` (stereo not given), the cytotoxicity at 10 µM was 1.54%. The same measure for `CS(=O)(=O)CCOCCNc1ccc2ccc(F)cc2n1`: 3.55%; for `O=C(N[C@H]1CN2CCC1CC2)c1cc(Cn2cnc3ccccc32)[nH]n1`: -4.26%.

For `Cc1nccc(N2C[C@H](NC(=O)CNS(C)(=O)=O)[C@@H](C3CC3)C2)n1`, the cytotoxicity at 10 µM is -13.8%.

Turning to `Nc1nc(CCNc2ncnc3c2CCN(C(=O)C2CC2)C3)cs1`, the cytotoxicity at 10 µM was -6.68%. Take `COCc1ccc(C(=O)N2CCc3c(ncnc3N3CCOCC3)C2)o1`: the cytotoxicity at 10 µM is -2.17%. Consider `CSc1ccc(-c2nc(CN3CCC(CN)C3)c(C)o2)cc1` (stereo not given), for which the cytotoxicity at 10 µM is -2.65%. For `CCC(CO)N(Cc1ccsc1)Cc1ccccc1C(=O)O` (stereo not given), the cytotoxicity at 10 µM was -14.4%. In the case of `O=C(c1cncc(N2CCC3(CCCNC3)C2)n1)N1CCCC1` (stereo not given), the cytotoxicity at 10 µM was -4.15%. With `CCCc1nnc(NC2CCN(C3CCSCC3)CC2)o1`, the cytotoxicity at 10 µM is -1.38%. Turning to `COc1cccnc1-c1ccc(F)c2c1OC(CN)C2` (stereo not given), the cytotoxicity at 10 µM stood at 1.74%. For `CCN1CCc2[nH]cnc2C12CCN(c1ccc(Cl)cn1)CC2`, the cytotoxicity at 10 µM stood at 6%. With `CCSCCC(=O)NCc1cc2n(n1)CCN(C(=O)N(C)C)C2` the figure was -5.38%.

For `COc1ccccc1Oc1ncccc1CNC(=O)[C@@H](N)CCO`, the cytotoxicity at 10 µM was -17.5%. Regarding `O=C(Cn1nc(-c2ccc(F)cc2)oc1=O)NCc1ccccc1F`, the cytotoxicity at 10 µM is -9.04%. Take `Cc1cccc(C(=O)N2C[C@@H]3COC[C@@H](CC(=O)N4CCCC4)[C@@H]3C2)n1`: the cytotoxicity at 10 µM is -120%. With `CCn1ncc2c1C(COC)CN(Cc1cccnc1)C2` (stereo not given) the figure was 0.588%; with `O=C(c1cnccn1)N1CCCC2(CCN(Cc3ccsc3)CC2)C1`, 1.55%. In the case of `O=C(c1ccc[nH]1)N1CC[C@@H](OCC2CC2)[C@@H]1Cc1cccnc1`, the cytotoxicity at 10 µM was 0.878%. The same measure for `CN1CC[C@H]2OCC[C@@]2(C(=O)NCCc2ccccn2)C1`: 1.82%. On to `COCCN1CCC2(CC1)CCN(Cc1ccccn1)CC2`, for which the cytotoxicity at 10 µM was -3.54%. The same measure for `CC[C@@H]1N(Cc2ccc(F)cc2)CCC[C@]12CCC(=O)N2CCOC`: 11.5%.

Regarding `COc1ccc(-n2cc3[nH]c(=O)n(Cc4cccc(F)c4)n3c2=O)cc1`, the cytotoxicity at 10 µM amounted to 14.8%.
